We go through 17 compounds from ChEMBL document CHEMBL1914435, “Synthesis and evaluation of novel macrocyclic antifungal peptides” (2011).

The subject of experiment [1] is Candida albicans. Briefly: Antifungal activity against Candida albicans CBS 9975 after 24 hrs by broth microdilution method. The format is functional. As to conditions: for MIC: CBS 9975, 24 h. Put shortly: (§1)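 Broth microdilution in YPD (1% yeast extract, 2% peptone, 1% dextrose). Compounds dissolved in water or 10% DMSO at 1 mg/mL, diluted fivefold in YPD, then serially twofold. CBS yeast isolates were grown on YPD agar for 24 h at 30 °C, then in YPD broth with shaking for 24 h. Inoculum was ~1.5 × 10³ cells/ml. Incubation at 30 °C. MIC read visually at 24 h as the lowest concentration giving full growth inhibition.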
(Broth dilution looks for growth in wells or tubes with falling amounts of substance.)

Experiment [2] concerns Candida albicans. Briefly: Antifungal activity against Candida albicans CBS 9975 assessed as agglutinated enlarged round cells after 24 hrs by broth microdilution method. The experiment is classed as functional, organism-based.
In experiment [3] the test system is Candida albicans. Kind of experiment: Antifungal activity against Candida albicans CBS 9975 assessed as enlarged round cells with large vacuoles after 24 hrs by broth microdilution method. The format is functional, organism-based.
For experiment [4], the system named is Candida albicans. Kind of experiment: Antifungal activity against Candida albicans CBS 9975 assessed as enlarged round cells with distorted cytoplasm after 24 hrs by broth microdilution method. The format is functional, organism-based.
For experiment [5], the system named is Candida albicans. Briefly: Antifungal activity against Candida albicans CBS 9975 assessed as reduction in budding cells after 24 hrs by broth microdilution method. The experiment is classed as functional, organism-based.
The subject of experiment [6] is Candida tropicalis. Briefly: Antifungal activity against Candida tropicalis after 24 hrs by broth microdilution method. The experiment is classed as functional, organism-based. Put shortly: as §1
Experiment [7] relates to Nakaseomyces glabratus. Briefly: Antifungal activity against Candida glabrata after 24 hrs by broth microdilution method. The format is functional, organism-based. The method, boiled down:
as §1

Experiment [8] relates to Candida dubliniensis. Briefly: Antifungal activity against Candida dubliniensis after 24 hrs by broth microdilution method. The experiment is classed as functional, organism-based. Put shortly: as §1
Experiment [9] deals with Candida albicans. Briefly: Antifungal activity against Candida albicans after 24 hrs by broth microdilution method. The experiment is classed as functional, organism-based. Put shortly: as §1
Experiment [10] concerns Pichia kudriavzevii. Kind of experiment: Antifungal activity against Candida krusei after 24 hrs by broth microdilution method. The format is functional, organism-based. The method, boiled down:
as §1

Experiment [11] has as its system Candida parapsilosis. Kind of experiment: Antifungal activity against Candida parapsilosis after 24 hrs by broth microdilution method. The experiment is classed as functional, organism-based. Put shortly: as §1

Converted amounts (≈) assume the structure as drawn. The source made the active and inactive calls. No cut-off for these calls is given here. Starred links: 1 amine or outer side, 2 acyl side, 3 side chain; linkers in the order of their positions; H or OH if unused. Positions of bridges follow the written chain, without caps; N, C: chain ends. Non-standard residues stand in square brackets, D forms with d. Residues, ends and D or L forms follow the SMILES beside them. *: point of attachment. pTerphenylCO(4''-OnC5H11) = CCCCCOc1ccc(-c2ccc(-c3ccc(C(=O)*)cc3)cc2)cc1; hTyr = N[C@@H](CCc1ccc(O)cc1)C(=O)O; Ethylenediamine = C(CN[*:2])N[*:1]; Palmitoyl = CCCCCCCCCCCCCCCC(=O)*; Hyp = O=C(O)[C@@H]1C[C@@H](O)CN1; AllylGly = C=CC[C@H](N)C(=O)O; Orn = NCCC[C@H](N)C(=O)O; NHNH2 = NN*

A word on the MIC: it is the least concentration at which growth counts as inhibited. Lower therefore signals a more susceptible organism. `CCCCCCCCCCCCCCCC(=O)N[C@H]1CCCC[C@@H](C(=O)O)NC(=O)[C@@H]2C[C@@H](O)CN2C(=O)[C@H](CCCN)NC(=O)[C@H](CCc2ccc(O)cc2)NC(=O)[C@@H]2C[C@@H](O)CN2C(=O)[C@H]([C@@H](C)O)NC1=O` registered an MIC in [1] greater than 100 µg/mL.
On the same count and under the same terms, the same measure for `CCCCCCCCCCCCCCCC(=O)N[C@H]1C/C=C\C[C@@H](C(N)=O)NC(=O)[C@@H]2C[C@@H](O)CN2C(=O)[C@H](CCCN)NC(=O)[C@H](CCc2ccc(O)cc2)NC(=O)[C@@H]2C[C@@H](O)CN2C(=O)[C@H]([C@@H](C)O)NC1=O` (Palmitoyl-[AllylGly]T[Hyp][hTyr][Orn][Hyp][AllylGly]-NH2; staple (Z) 1-7): greater than 100 µg/mL.
On to `CCCCCOc1ccc(-c2ccc(-c3ccc(C(=O)N[C@H]4C/C=C\C[C@@H](C(=O)O)NC(=O)[C@@H]5C[C@@H](O)CN5C(=O)[C@H](CCCN)NC(=O)[C@H](CCc5ccc(O)cc5)NC(=O)[C@@H]5C[C@@H](O)CN5C(=O)[C@H]([C@@H](C)O)NC4=O)cc3)cc2)cc1` ({pTerphenylCO(4''-OnC5H11)}-[AllylGly]T[Hyp][hTyr][Orn][Hyp][AllylGly]-OH; staple (Z) 1-7), for which the outcome in experiment [2], in experiment [3], in [4] and in experiment [5] was Active. Also, in experiment [1], the Activity result is “Dose-dependent effect”. Further, in experiment [1], the MIC was greater than 100 µg/mL.
In the case of `CCCCCOc1ccc(-c2ccc(-c3ccc(C(=O)N[C@H]4CCCCNC(=O)[C@@H]5C[C@@H](O)CN5C(=O)[C@H](CCCN)NC(=O)[C@H](CCc5ccc(O)cc5)NC(=O)[C@@H]5C[C@@H](O)CN5C(=O)[C@H]([C@@H](C)O)NC4=O)cc3)cc2)cc1` ({pTerphenylCO(4''-OnC5H11)}-KT[Hyp][hTyr][Orn][Hyp]; lactam 1-C), the result in experiment [6], in experiment [7], in experiment [8], in experiment [9], in experiment [10] and in experiment [11] was Active. The compound also displayed an MIC in experiment [1] greater than 100 µg/mL.
For the compound `CCCCCCCCCCCCCCCC(=O)N[C@H]1C/C=C\C[C@@H](C(=O)O)NC(=O)[C@@H]2C[C@@H](O)CN2C(=O)[C@H](CCCN)NC(=O)[C@H](CCc2ccc(O)cc2)NC(=O)[C@@H]2C[C@@H](O)CN2C(=O)[C@H]([C@@H](C)O)NC1=O` (Palmitoyl-[AllylGly]T[Hyp][hTyr][Orn][Hyp][AllylGly]-OH; staple (Z) 1-7), in experiment [1], the MIC was greater than 100 µg/mL.
In the case of `CCCCCCCCCCCCCCCC(=O)N[C@H]1CSSC[C@@H](C(N)=O)NC(=O)[C@@H]2C[C@@H](O)CN2C(=O)[C@H](CCCN)NC(=O)[C@H](CCc2ccc(O)cc2)NC(=O)[C@@H]2C[C@@H](O)CN2C(=O)[C@H]([C@@H](C)O)NC1=O` (Palmitoyl-CT[Hyp][hTyr][Orn][Hyp]C-NH2; disulfide 1-7), in experiment [1], the MIC is greater than 100 µg/mL.
Take `CCCCCCCCCCCCCCCC(=O)N[C@H]1CCCNC(=O)[C@@H]2C[C@@H](O)CN2C(=O)[C@H](CCCN)NC(=O)[C@H](CCc2ccc(O)cc2)NC(=O)[C@@H]2C[C@@H](O)CN2C(=O)[C@H]([C@@H](C)O)NC1=O` (Palmitoyl-[Orn]T[Hyp][hTyr][Orn][Hyp]; lactam 1-C): the outcome in [6], in [7], in experiment [8], in experiment [9], in [10] and in experiment [11] was Active. The same compound showed an MIC in experiment [1] of 4.38 µg/mL (≈ 4.51 µM).
In the case of `CCCCCCCCCCCCCCCC(=O)N[C@H]1CCCNC(=O)[C@@H]2C[C@@H](O)CN2C(=O)[C@H]([C@@H](C)O)NC(=O)[C@H](CCc2ccc(O)cc2)NC(=O)[C@@H]2C[C@@H](O)CN2C(=O)[C@H]([C@@H](C)O)NC1=O` (Palmitoyl-[Orn]T[Hyp][hTyr]T[Hyp]; lactam 1-C), the result in experiment [6], in experiment [7], in [8], in experiment [9], in experiment [10] and in [11] was Active. For the same compound, the MIC in experiment [1] worked out at 25 µg/mL (≈ 26.1 µM).
Consider `CCCCCOc1ccc(-c2ccc(-c3ccc(C(=O)N[C@H]4C/C=C\C[C@@H](C(=O)NN)NC(=O)[C@@H]5C[C@@H](O)CN5C(=O)[C@H](CCCN)NC(=O)[C@H](CCc5ccc(O)cc5)NC(=O)[C@@H]5C[C@@H](O)CN5C(=O)[C@H]([C@@H](C)O)NC4=O)cc3)cc2)cc1` ({pTerphenylCO(4''-OnC5H11)}-[AllylGly]T[Hyp][hTyr][Orn][Hyp][AllylGly]-NHNH2; staple (Z) 1-7), for which, in experiment [1], the Activity result was “Dose-dependent effect” and the MIC was greater than 100 µg/mL.
As for `CCCCCOc1ccc(-c2ccc(-c3ccc(C(=O)N[C@H]4CCCNC(=O)[C@@H]5C[C@@H](O)CN5C(=O)[C@H]([C@@H](C)O)NC(=O)[C@H](CCc5ccc(O)cc5)NC(=O)[C@@H]5C[C@@H](O)CN5C(=O)[C@H]([C@@H](C)O)NC4=O)cc3)cc2)cc1` ({pTerphenylCO(4''-OnC5H11)}-[Orn]T[Hyp][hTyr]T[Hyp]; lactam 1-C), the outcome in experiment [6], in [7], in [8], in experiment [9], in experiment [10] and in experiment [11] was Active. The same compound registered an MIC in experiment [1] of 0.47 µg/mL (≈ 0.442 µM).
As for `CCCCCOc1ccc(-c2ccc(-c3ccc(C(=O)N[C@H]4C/C=C\C[C@@H](C(=O)OC)NC(=O)[C@@H]5C[C@@H](O)CN5C(=O)[C@H](CCCN)NC(=O)[C@H](CCc5ccc(O)cc5)NC(=O)[C@@H]5C[C@@H](O)CN5C(=O)[C@H]([C@@H](C)O)NC4=O)cc3)cc2)cc1` ({pTerphenylCO(4''-OnC5H11)}-[AllylGly]T[Hyp][hTyr][Orn][Hyp][AllylGly]-OMe; staple (Z) 1-7), in experiment [1], the minimal inhibitory concentration (MIC) is greater than 100 µg/mL.
`CC[C@H](C)C[C@H](C)CCCCCCCCC(=O)N[C@H]1C[C@@H](O)[C@@H](NCCN)NC(=O)[C@@H]2[C@@H](O)CCN2C(=O)[C@H]([C@H](O)CCN)NC(=O)[C@H]([C@H](O)[C@@H](O)c2ccc(O)cc2)NC(=O)[C@@H]2C[C@@H](O)CN2C(=O)[C@H]([C@@H](C)O)NC1=O` [CASPOFUNGIN]: the MIC in experiment [1] was determined as 0.025 µg/mL (≈ 0.0229 µM).
For `CCCCCOc1ccc(-c2ccc(-c3ccc(C(=O)N[C@H]4C/C=C\C[C@@H](C(=O)NCCN)NC(=O)[C@@H]5C[C@@H](O)CN5C(=O)[C@H](CCCN)NC(=O)[C@H](CCc5ccc(O)cc5)NC(=O)[C@@H]5C[C@@H](O)CN5C(=O)[C@H]([C@@H](C)O)NC4=O)cc3)cc2)cc1` ({pTerphenylCO(4''-OnC5H11)}-[AllylGly]T[Hyp][hTyr][Orn][Hyp][AllylGly]-Ethylenediamine; staple (Z) 1-7), in experiment [1], the Activity entry was “Dose-dependent effect” and the MIC was greater than 100 µg/mL.
The matching figures for `CCCCCOc1ccc(-c2ccc(-c3ccc(C(=O)N[C@H]4C/C=C\C[C@@H](CO)NC(=O)[C@@H]5C[C@@H](O)CN5C(=O)[C@H](CCCN)NC(=O)[C@H](CCc5ccc(O)cc5)NC(=O)[C@@H]5C[C@@H](O)CN5C(=O)[C@H]([C@@H](C)O)NC4=O)cc3)cc2)cc1`: “Dose-dependent effect” and greater than 100 µg/mL.
With `CCCCCOc1ccc(-c2ccc(-c3ccc(C(=O)N[C@H]4CCCC[C@@H](C(=O)O)NC(=O)[C@@H]5C[C@@H](O)CN5C(=O)[C@H](CCCN)NC(=O)[C@H](CCc5ccc(O)cc5)NC(=O)[C@@H]5C[C@@H](O)CN5C(=O)[C@H]([C@@H](C)O)NC4=O)cc3)cc2)cc1`, in experiment [1], the MIC was greater than 100 µg/mL.
On the same count and under the same terms, then `CCCCCCCCCCCCCCCC(=O)N[C@H]1CCCC[C@@H](C(N)=O)NC(=O)[C@@H]2C[C@@H](O)CN2C(=O)[C@H](CCCN)NC(=O)[C@H](CCc2ccc(O)cc2)NC(=O)[C@@H]2C[C@@H](O)CN2C(=O)[C@H]([C@@H](C)O)NC1=O`, with greater than 100 µg/mL.
In the case of `CCCCCOc1ccc(-c2ccc(-c3ccc(C(=O)N[C@H]4CCCNC(=O)[C@@H]5C[C@@H](O)CN5C(=O)[C@H](CCCN)NC(=O)[C@H](CCc5ccc(O)cc5)NC(=O)[C@@H]5C[C@@H](O)CN5C(=O)[C@H]([C@@H](C)O)NC4=O)cc3)cc2)cc1` ({pTerphenylCO(4''-OnC5H11)}-[Orn]T[Hyp][hTyr][Orn][Hyp]; lactam 1-C), the result in [6], in [7], in [8], in [9], in [10] and in experiment [11] was Active. The same compound displayed an MIC in experiment [1] of 0.14 µg/mL (≈ 0.13 µM).
